# Screens from PubChem BioAssay.
# Rows were chosen to be rich in hits. Some 2.3% of all compounds tested hit in one or more screens of this group.
# Apaf-1 inh – inhibitors of human Apaf-1 apoptosome, primary screen, biochemical, DEVD-Rh110 fluorescence, uHTS; reconstituted apoptosome caspase-3 activity; inhibition, % at 20 µM; 0.71% of 330,000 active; active = inhibition of at least 40% at 20 µM
#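 Material: reconstituted apoptosome with Apaf-1, cytochrome c, caspase-9, procaspase-3, dATP; medium: pH 7.5 Hepes buffer with CHAPS, BSA, DTT; also added: cytochrome c and DEVD-Rh110 substrate; timing: 30 min plus 50 min, RT; signal: Rh110 fluorescence intensity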
# PAFAH1B3 inh – PAFAH1B3 enzyme inhibitors, primary screen, biochemical, fluorescence polarization, human | Platelet-activating factor acetylhydrolase IB subunit alpha1 (Homo sapiens), Q15102 | recombinant PAFAH1B3, FP-rhodamine probe | inhibition, % at 3.39 µM | 0.28% of 340,000 active | AID 492972, 2010;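 active = inhibition above the screen-wide average of all tested compounds plus 3 SD, cut at about 25% in these data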
# Target sequence (Q15102 whole entry, looked up): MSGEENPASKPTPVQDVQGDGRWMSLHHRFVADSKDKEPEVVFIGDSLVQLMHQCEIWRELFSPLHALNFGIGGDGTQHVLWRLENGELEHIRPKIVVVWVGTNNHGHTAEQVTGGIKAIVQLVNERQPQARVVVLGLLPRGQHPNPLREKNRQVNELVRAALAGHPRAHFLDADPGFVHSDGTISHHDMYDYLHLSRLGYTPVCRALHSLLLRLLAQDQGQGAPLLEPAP
# PAFAH2 FP inh – PAFAH2 enzyme inhibitors, primary screen, biochemical, fluorescence polarization, human. Platelet-activating factor acetylhydrolase 2, cytoplasmic (Homo sapiens), Q99487. recombinant PAFAH2, FP-rhodamine activity probe. inhibition, % at 3.39 µM. 0.99% of 340,000 active. AID 492956, 2010;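 active = inhibition above the mean over all tested compounds plus 3 SD, cut at about 30% in these data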;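 also: inhibitors block probe labeling of enzyme so polarization drops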
# TDP2 inh – human TDP2 enzyme inhibitors, primary screen, biochemical, epi absorbance, recombinant enzyme | Tyrosyl-DNA phosphodiesterase 2 (Homo sapiens), O95551 | T5PNP hydrolysis, p-nitrophenol absorbance 415 nm | inhibition, % at 12.8 µM | 0.34% of 370,000 active | AID 720702, 2013;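 active = inhibition above the mean of all tested compounds plus 3 SD, set per campaign, cut at about 25% in these data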
# Target sequence (O95551 whole entry, looked up): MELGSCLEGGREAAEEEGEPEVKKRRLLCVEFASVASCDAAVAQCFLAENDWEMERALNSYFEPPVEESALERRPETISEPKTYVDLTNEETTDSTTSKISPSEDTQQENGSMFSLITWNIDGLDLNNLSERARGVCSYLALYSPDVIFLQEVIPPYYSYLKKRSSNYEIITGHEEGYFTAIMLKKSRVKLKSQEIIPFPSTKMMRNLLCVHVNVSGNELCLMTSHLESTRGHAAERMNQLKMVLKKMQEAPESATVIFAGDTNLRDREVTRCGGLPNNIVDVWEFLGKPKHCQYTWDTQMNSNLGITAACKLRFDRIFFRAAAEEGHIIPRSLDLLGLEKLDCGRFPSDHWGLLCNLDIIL
#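 Material: recombinant human TDP2; quantity: TDP2 enzyme at 120 nM final; medium: Tris-HCl pH 7.5 with MgCl2; compound: single concentration, 12.8 µM nominal, with 1% DMSO; incubation: 2 h enzyme incubation at 37 °C; signal: epi absorbance; measure: percent inhibition; benchmarks: high control without enzyme, low control DMSO plus TDP2; repeats: singlicate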
# PAFAH1B2 inh – PAFAH1B2 enzyme inhibitors, primary screen, biochemical, fluorescence polarization, human; Platelet-activating factor acetylhydrolase IB subunit alpha2 (Homo sapiens), P68402; recombinant PAFAH1B2, FP-rhodamine activity probe; inhibition, % at 3.39 µM; 1.2% of 340,000 active; AID 492953, 2010;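 active = inhibition above the mean of all tested compounds plus 3 SD, cut at about 24% in these data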
# Apaf-1 inh conf2 – Apaf-1 inhibitors, single-dose retest, confirmation, biochemical, fluorescence, DEVD-Rh110, 20 µM; shares compounds with Apaf-1 inh; reconstituted apoptosome, caspase-3 DEVD-Rh110 fluorescence; inhibition, % at 20 µM; 25% of 1,800 active; AID 504614, 2011;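 active = mean inhibition of at least 40% at 20 µM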
# Rh110 interf inh – Rh110 fluorescence interference by putative Apaf-1 inhibitors, confirmation, artefact control for Apaf-1 inhibitor project, biochemical, 20 µM; shares compounds with Apaf-1 inh; quenched caspase reaction; activation (fluorescence interference), % at 20 µM; 1,800 tested, under 10 active; AID 504615, 2011;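 active = signal rise of 40% or more at 20 µM, treated as a fluorescence artifact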
# Fluor interf inh – fluorescence interference of Apaf-1 inhibitor hits, dose response, artefact control for Apaf-1 inhibitor project. shares compounds with Apaf-1 inh. fluorescence interference counterscreen, Apaf-1 assay format. IC50, µM. 460 tested, under 10 active; call rule not given here
# PAFAH2 FP conf – PAFAH2 enzyme inhibitors, confirmation, biochemical, fluorescence polarization, human; shares compounds with PAFAH2 FP inh; recombinant PAFAH2, FP-rhodamine activity probe; inhibition, % at 3.39 µM; 65% of 2,300 active;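 active = mean inhibition over three repeats above a set limit taken from the earlier primary screen, cut at about 30% in these data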;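 also: inhibitor blocks binding of rhodamine activity probe so polarization falls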
# PAFAH1B3 conf FP – PAFAH1B3 enzyme inhibitors, confirmation, biochemical, fluorescence polarization, human. shares compounds with PAFAH1B3 inh. AID 493032, 2011. inhibition, % at 3.39 µM. recombinant PAFAH1B3, FP-Rh activity-based probe. 30% of 390 active;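 active = average inhibition over triplicate runs above the hit cutoff set in the earlier primary screen, cut at about 25% in these data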
# TDP2 confirm – human TDP2 enzyme inhibitors, retest, confirmation, biochemical, epi absorbance, recombinant enzyme; absorbance read-out; AID 743263, 2014; shares compounds with TDP2 inh; inhibition, % at 12.8 µM; 22% of 1,100 active; in the data active = inhibition above about 25%
# Hits are given with their value; - = inactive; . = no result shown.
SMILES,Apaf-1 inh,PAFAH1B3 inh,PAFAH2 FP inh,TDP2 inh,PAFAH1B2 inh,Apaf-1 inh conf2,Rh110 interf inh,TDP2 confirm,others
COC(=O)[C@]12C[C@H](CC(=O)NCCC(C)C)C(=O)N(CCC3=CCCCC3)C1=C[C@H](C(C)C)O[C@@H]2C1CC1,.,.,.,-,.,.,.,.,
C[C@@H](NC(=O)c1ccc(C#Cc2cccc(F)c2)cn1)C(C)(C)O,.,.,.,-,.,.,.,.,
O=C(NC1C(=O)NNC1c1ccccc1)c1ccccc1 (stereo unspecified),-,-,-,-,-,.,.,.,
Oc1c(Cl)cc(CN2CCCCC2)c2cccnc12,-,-,-,.,-,.,.,.,
O=C(N/N=C/c1ccc(-c2ccccc2[N+](=O)[O-])o1)c1cccnc1,79,-,-,36,-,43,-,-,Fluor interf inh=-
Cc1cccc(C(=O)NC2C(=O)NNC2c2ccc(Cl)cc2)c1 (stereo unspecified),54,-,-,30,-,-,-,-,
CC1=NN(c2ccccc2)C(=O)/C1=C/c1cccs1,90,-,-,71,-,-,-,-,
COc1ccc(-n2nc(C)c3onc(C)c3c2=O)cc1,-,.,.,-,.,.,.,.,
Cc1ccc(S(=O)(=O)NCCC(=O)Nc2ccncc2)cc1C,-,-,-,-,-,.,.,.,
Cc1cc(OC(=O)c2ccccc2)n(CCC#N)n1,43,-,-,50,-,-,-,-,
O=[N+]([O-])c1ccccc1-c1ccc(C(=S)N2CCCCC2)o1,-,-,-,-,-,.,.,.,
NCCC(=O)Nc1ccc(Cl)cc1C(=O)c1ccc[nH]1,.,.,.,-,.,.,.,.,
CC1=NN(c2ccccc2)C(=O)/C1=C\c1ccc(Br)s1,96,-,33,52,-,-,-,28,PAFAH2 FP conf=-
C=CCn1c(COc2ccc(C)cc2)nnc1SCc1ccc([N+](=O)[O-])cc1,.,.,.,-,.,.,.,.,
C#CCOCCOCCOCCNc1nc(N2CCN(C(=O)CCCCCCCCCCNC(=O)[C@H](CCCCN)n3cc(CCCC(=O)O)nn3)CC2)nc(N2CCN(C(=O)CCCCCCCCCCNC(=O)[C@H](CCCCN)n3cc(CCCC(=O)O)nn3)CC2)n1,-,-,-,.,-,.,.,.,
CC1=NN(c2ccc(C)c(C)c2)C(=O)/C1=C/c1ccc2c(c1)n(C)c(=O)n2C,94,-,-,53,-,-,-,31,
COc1ccc(C2Nc3ccccc3C(=O)N2Cc2ccc(C)o2)cc1COc1c(C)cccc1C (stereo unspecified),.,.,.,-,.,.,.,.,
O=C(CNc1cccc2ccccc12)N/N=C/C(Br)=C/c1ccccc1,65,-,-,38,-,-,-,-,
Cc1ccccc1NC1=C/C(=N\S(=O)(=O)c2cccs2)c2ccccc2C1=O,97,64,40,62,25,99,-,75,Fluor interf inh=-
Cc1[nH]n(-c2ccccc2)c(=O)c1C(C[N+](=O)[O-])c1ccc(F)cc1 (stereo unspecified),94,-,-,38,-,-,-,-,
N#CCCN(C(=O)COC(=O)CNC(=O)C12CC3CC(CC(C3)C1)C2)c1ccccc1,-,-,-,-,-,.,.,.,
COc1ccc(NC(=O)COC(=O)c2cc(C)oc2C)cc1OC,-,-,-,-,-,.,.,.,
C[C@H](CO)N1C[C@H](C)[C@@H](CN(C)C(=O)NC2CCCCC2)OCc2cn(nn2)CCCC1=O,.,.,.,-,.,.,.,.,
COc1ccc(C(c2c(C)[nH]n(-c3ccccc3)c2=O)c2c(C)[nH]n(-c3ccccc3)c2=O)cc1OC,97,-,-,88,-,-,-,39,
CN(C)c1cc(Cl)c2nonc2c1N,94,-,-,66,-,52,-,54,Fluor interf inh=-
SMILES,Apaf-1 inh,PAFAH1B3 inh,PAFAH2 FP inh,TDP2 inh,PAFAH1B2 inh,Apaf-1 inh conf2,Rh110 interf inh,TDP2 confirm,others
CC1=NN(c2ccc(S(=O)(=O)O)cc2C)C(=O)C1,51,-,-,34,-,-,-,38,
Cc1ccccc1NC1=C/C(=N\S(=O)(=O)c2ccc(C(=O)O)cc2)c2ccccc2C1=O,97,65,67,81,34,98,-,75,Fluor interf inh=-
CN1C2=N[C@@H](c3ccc4ccccc4c3)CC(=O)N2/C(=C\c2ccccc2)[C@H]1c1ccccc1,.,.,.,-,.,.,.,.,
CN(C)c1ccc(/C=N/NC(=S)NCc2ccccc2)cc1,-,-,-,-,-,.,.,.,
CCOc1ccc(CCNS(=O)(=O)c2ccc3c(c2)N(C(C)=O)CCO3)cc1OCC,-,-,-,-,-,.,.,.,
N#Cc1c(NC(=O)c2ccc(Br)o2)n(-c2ccccc2)c2nc3ccccc3nc12,96,65,-,28,-,87,-,60,Fluor interf inh=-;PAFAH1B3 conf FP=48
N#CC1=C2SCN(Cc3ccccc3)CN2C(=O)CC1c1ccc2c(c1)OCO2 (stereo unspecified),-,-,-,-,-,.,.,.,
COc1cc(NC2CCCCC2O)c2nc(-c3ccc(Cl)cc3)ccc2c1 (stereo unspecified),55,-,-,33,-,-,-,-,
COC(=O)C1CN(Cc2ccccc2)CCS(=O)(=O)N1Cc1ccc(Cl)cc1 (stereo unspecified),.,.,.,-,.,.,.,.,
CC(Nc1cccc2ccccc12)C(=O)N/N=C/c1ccccn1 (stereo unspecified),95,36,-,26,-,-,-,-,PAFAH1B3 conf FP=-
CC(C)C(=O)Nc1cccc(-c2nc3ccccc3c(=O)o2)c1,-,-,-,-,-,.,.,.,
Cc1ccc(C(C[N+](=O)[O-])c2c(C)[nH]n(-c3ccccc3)c2=O)cc1 (stereo unspecified),93,-,-,34,-,44,-,32,Fluor interf inh=-
